Data from ChEMBL document CHEMBL4007417, “Target Elucidation by Cocrystal Structures of NADH-Ubiquinone Oxidoreductase of Plasmodium falciparum (PfNDH2) with Small Molecule To Eliminate Drug-Resistant Malaria” (J Med Chem, 2017).
Activity calls are given as the source filed them. The rule behind the calls is not given here.

Experiments:
[1] = system: Plasmodium yoelii; assay: Antimalarial activity against Plasmodium yoelii YM infected in BALB/c mouse assessed as mouse survival at 10 mg/kg, sc administered QD for 4 days starting at 96 hrs post infection by Giemsa-staining based microscopic analysis; format: functional
Outline: (§1)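 Mice inoculated with 1×106 P. yoelii parasites. Subcutaneous dosing for 4 days starting 96 h post infection, given once daily or twice daily 8 h apart. Parasitemia followed on Giemsa-stained blood smears. Survival recorded at 40 days post infection; groups of n=3. DMSO-only mice served as untreated controls.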

[2] = system: Plasmodium yoelii; assay: Antimalarial activity against Plasmodium yoelii YM infected in BALB/c mouse assessed as parasite growth inhibition at 10 mg/kg, sc administered BID for 4 days starting at 96 hrs post infection, 8 hrs apart by Giemsa-staining based microscopic analysis; format: functional; details: read-out: GI
Outline: (§2)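 P. yoelii-infected mice, n=3 per group. Subcutaneous injection twice daily, 8 h apart, for 4 days starting at 96 h post infection. Growth inhibition read from blood smears at 24 h post treatment. Cure time taken as the minimum period to cure all mice in the group. DMSO controls included.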

[3] = system: Plasmodium yoelii; assay: Antimalarial activity against Plasmodium yoelii YM infected in BALB/c mouse assessed as parasite growth inhibition at 10 mg/kg, sc administered QD for 4 days starting at 96 hrs post infection by Giemsa-staining based microscopic analysis; format: functional; details: read-out: GI
Outline: (§3)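 P. yoelii-infected mice, n=3 per group. Subcutaneous injection once daily for 4 days starting at 96 h post infection. Parasitemia followed on blood-smear microscopy, with inhibition measured at 24 h post treatment. Cure time taken as the minimum period to cure all mice; survival recorded at 40 days. DMSO controls included.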

[4] = system: Plasmodium yoelii; assay: Antimalarial activity against Plasmodium yoelii YM infected in BALB/c mouse assessed as mouse survival at 5 mg/kg, sc administered QD for 4 days starting at 2 hrs post infection by Giemsa-staining based microscopic analysis; format: functional
Outline: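 Mice inoculated with 1×106 P. yoelii parasites, then dosed subcutaneously once daily for 4 days starting 2 h post infection. Parasitemia followed by microscopy of blood smears. Survival scored at 40 days post infection in groups of n=3 mice. DMSO-only controls.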

[5] = system: Plasmodium yoelii; assay: Antimalarial activity against Plasmodium yoelii YM infected in BALB/c mouse assessed as parasite cure level at 10 to 90 mg/kg, ip administered on days 1 post infection by Giemsa-stained microscopic analysis; format: functional, organism-based
Outline: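 Mice (groups of three) inoculated with 1×10^6 P. yoelii parasites. Single intraperitoneal dose of 10, 30 or 90 mg/kg given 24 h after inoculation. DMSO-only untreated group included. Outcome followed by blood-smear microscopy for cure, with survival scored at 40 days post infection.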

[6] = system: Plasmodium yoelii; assay: Antimalarial activity against Plasmodium yoelii YM infected in BALB/c mouse assessed as time duration for parasite cure at 10 mg/kg, sc administered QD for 4 days starting at 96 hrs post infection by Giemsa-staining based microscopic analysis; format: functional; outline: as §3
[7] = system: Plasmodium yoelii; assay: Antimalarial activity against Plasmodium yoelii YM infected in BALB/c mouse assessed as parasite growth inhibition at 30 mg/kg, sc administered BID for 4 days starting at 96 hrs post infection, 8 hrs apart by Giemsa-staining based microscopic analysis; format: functional; details: read-out: GI; outline: as §2
[8] = system: Plasmodium yoelii; assay: Antimalarial activity against Plasmodium yoelii YM infected in BALB/c mouse assessed as mouse survival at 10 mg/kg, sc administered BID for 4 days starting at 96 hrs post infection, 8 hrs apart by Giemsa-staining based microscopic analysis; format: functional; outline: as §1
[9] = system: Plasmodium yoelii; assay: Antimalarial activity against Plasmodium yoelii YM infected in BALB/c mouse assessed as mouse survival at 30 mg/kg, sc administered BID for 4 days starting at 96 hrs post infection, 8 hrs apart by Giemsa-staining based microscopic analysis; format: functional; outline: as §1
[10] = system: Plasmodium yoelii; assay: Antimalarial activity against Plasmodium yoelii YM infected in BALB/c mouse assessed as parasite growth inhibition at 5 mg/kg, sc administered QD for 4 days starting at 2 hrs post infection by Giemsa-staining based microscopic analysis; format: functional; details: read-out: GI
Outline: (§4)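 P. yoelii-infected mice, n=3 per group. Subcutaneous injection once daily for 4 days starting at 2 h post infection. Growth inhibition determined at 24 h post treatment by blood-smear microscopy. Cure time taken as the minimum period to cure all mice in the group.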

[11] = system: Plasmodium yoelii; assay: Antimalarial activity against Plasmodium yoelii YM infected in BALB/c mouse assessed as parasite growth inhibition at 90 mg/kg, sc administered BID for 4 days starting at 96 hrs post infection, 8 hrs apart by Giemsa-staining based microscopic analysis; format: functional; details: read-out: GI; outline: as §2
[12] = system: Plasmodium yoelii; assay: Antimalarial activity against Plasmodium yoelii YM infected in BALB/c mouse assessed as time duration for parasite cure at 90 mg/kg, sc administered BID for 4 days starting at 96 hrs post infection, 8 hrs apart by Giemsa-staining based microscopic analysis; format: functional; outline: as §2
[13] = system: Plasmodium yoelii; assay: Antimalarial activity against Plasmodium yoelii YM infected in BALB/c mouse assessed as time duration for parasite cure at 10 mg/kg, sc administered BID for 4 days starting at 96 hrs post infection, 8 hrs apart by Giemsa-staining based microscopic analysis; format: functional; outline: as §2
[14] = system: Plasmodium yoelii; assay: Antimalarial activity against Plasmodium yoelii YM infected in BALB/c mouse assessed as time duration for parasite cure at 30 mg/kg, sc administered BID for 4 days starting at 96 hrs post infection, 8 hrs apart by Giemsa-staining based microscopic analysis; format: functional; outline: as §2
[15] = system: Plasmodium yoelii; assay: Antimalarial activity against Plasmodium yoelii YM infected in BALB/c mouse assessed as mouse survival at 90 mg/kg, sc administered BID for 4 days starting at 96 hrs post infection, 8 hrs apart by Giemsa-staining based microscopic analysis; format: functional; outline: as §1
[16] = system: Plasmodium yoelii; assay: Antimalarial activity against Plasmodium yoelii YM infected in BALB/c mouse assessed as time duration for parasite cure at 5 mg/kg, sc administered QD for 4 days starting at 2 hrs post infection by Giemsa-staining based microscopic analysis; format: functional; outline: as §4

CCc1nc(N)nc(N)c1-c1ccc(Cl)cc1 [PYRIMETHAMINE]
survival at 10 mg/kg [1]: 100%
inhibition in vivo at 10 mg/kg [2]: 100%
inhibition in vivo at 10 mg/kg [3]: 98.4%
survival at 5 mg/kg [4]: 100%
Activity [5]: Active
Time [6]: 17 days
inhibition in vivo at 30 mg/kg [7]: 100%
survival at 10 mg/kg [8]: 100%
survival at 30 mg/kg [9]: 100%
inhibition in vivo at 5 mg/kg [10]: 100%
inhibition in vivo at 90 mg/kg [11]: 100%
Time [12]: 4 days
Time [13]: 4 days
Time [14]: 4 days
survival at 90 mg/kg [15]: 100%
Time [16]: 30 days
